Shown are actives, neighbours in structure and some others; about 12% of the full set was active somewhere.
PKD1 inh = inhibitors of human PKD1 kinase, biochemical, fluorescence polarization | inhibition, % (test concentration not listed) | PKD1 kinase fluorescence polarization assay | 0.056% of 200,000 active | Serine/threonine-protein kinase D1 (Homo sapiens), Q15139
Rad51 HR inh = human RAD51 strand exchange inhibitors, primary screen, biochemical, fluorescence | DNA repair protein RAD51 homolog 1 (Homo sapiens), Q06609 | hRad51 DNA strand exchange, fluorescence dequenching | inhibition, % at 10 µM | 0.085% of 200,000 active | AID 1385, 2008;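 active = inhibition above 40% at the single screening dose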;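 also: 0% = DMSO control wells and 100% = blanks with heterologous ssDNA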
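Material: Human Rad51 nucleoprotein filaments preassembled on unlabelled ssDNA | Also added: Labelled 47-mer dsDNA for strand exchange | Dosing: Single dose, 10 µM final compound | Schedule: 30-min compound preincubation and 15-min exchange, both room temperature | Technique: Fluorescence dequenching at 485/520 nm | Measure: Percent inhibition relative to plate controls and blanks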
CHOP inh = inhibitors of CHOP promoter induction, primary screen, cell-based, unfolded protein response, luciferase reporter; CHO-K1 CHOP-promoter luciferase, tunicamycin-induced, 15-18 h; inhibition, % at 10 µM; 3.8% of 220,000 active; AID 2732, 2010;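 active = compounds that reduced the stress-induced luciferase reporter signal by more than about 70% of percent inhibition, limit read from the data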;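 also: 0% = tunicamycin plus vehicle and 100% = wells without tunicamycin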
L major viab = Leishmania major promastigote growth inhibition, primary screen | inhibition, % at 10 µM | 9% of 200,000 active | Leishmania major promastigotes, resazurin fluorescence viability;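 also: promastigotes grown with compound for 44 hours at 28 °C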
Arbovirus anti = antivirals against arbovirus infection, primary screen, cell-based, full library, 10K replicate subset | arbovirus infection cell-based antiviral screen | inhibition, % at 10 µM | AID 1251, 2008 | 0.37% of 200,000 active; in the data active = inhibition above about 30%
Wee1 stabilizer = Wee1 degradation inhibitors, primary screen, cell-based, HeLa, Wee1K328M-luciferase, luminescence; Wee1-like protein kinase (Homo sapiens), P30291; HeLa Luc-Wee1K328M stability; 100% = proteasome inhibitor MG132 effect; reporter increase, % at 5 µM; 1.2% of 220,000 active;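 active = activation above the mean of all tested compounds plus 3 SD, set per screening run, cut at about 8.8% in these data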;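 also: cells exposed to compound for 20 h before luminescence read; 0% = DMSO alone and 100% = MG132 at 30 µM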
Target sequence (P30291 whole entry K328M): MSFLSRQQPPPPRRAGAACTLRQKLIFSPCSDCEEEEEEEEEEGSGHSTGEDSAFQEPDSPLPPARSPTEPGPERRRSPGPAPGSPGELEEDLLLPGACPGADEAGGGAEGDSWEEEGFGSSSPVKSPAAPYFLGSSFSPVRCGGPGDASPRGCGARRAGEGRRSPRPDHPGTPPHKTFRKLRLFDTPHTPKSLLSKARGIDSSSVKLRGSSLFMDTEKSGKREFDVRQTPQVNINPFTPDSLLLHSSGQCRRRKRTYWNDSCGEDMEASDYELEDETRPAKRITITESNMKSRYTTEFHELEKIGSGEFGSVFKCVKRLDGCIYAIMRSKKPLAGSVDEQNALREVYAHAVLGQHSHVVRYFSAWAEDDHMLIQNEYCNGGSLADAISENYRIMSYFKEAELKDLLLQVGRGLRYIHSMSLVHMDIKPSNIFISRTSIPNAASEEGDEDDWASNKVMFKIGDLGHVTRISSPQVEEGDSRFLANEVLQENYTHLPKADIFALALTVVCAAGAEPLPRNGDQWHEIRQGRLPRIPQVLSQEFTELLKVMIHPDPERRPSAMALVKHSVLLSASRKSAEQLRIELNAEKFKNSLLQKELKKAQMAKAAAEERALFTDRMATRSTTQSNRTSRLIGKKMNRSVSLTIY
Active calls of the source: *; nt = no result shown. Rule as the data show it, unless noted: active = inhibition above about 50%; inactive = the rest.

SMILES | PKD1 inh | Rad51 HR inh | CHOP inh | L major viab | Arbovirus anti | Wee1 stabilizer
CCOC(=O)/C(C#N)=C/Nc1ccccc1OC(F)(F)F | nt | -8 | -11 | nt | nt | 3
COc1ccc(-n2nnnc2S(=O)(=O)Cc2ccc(C(=O)O)cc2)cc1 | -3 | 0 | 43 | -3 | 9 | -1
COc1cc(/C=N/NC(=S)NCc2ccccc2)ccc1OCC#N | -12 | nt | 9 | -7 | 10 | 2
CCOC(=O)C1(Cc2cccc(Cl)c2)CCCN(CCO)C1 (stereo unspecified) | -10 | -1 | 8 | -5 | 0 | -2
COCCCNCCCOc1ccc(Cl)cc1Br | -7 | -2 | 10 | 88* | -20 | -2
CC(=O)c1ccc(NC(=O)Nc2ccc([N+](=O)[O-])cc2)cc1 | 9 | nt | 12 | 8 | -3 | 0
Cc1ccc(C(=O)OCC(=O)Nc2cc(F)ccc2F)cc1NC(=O)c1ccco1 | 1 | -6 | 12 | 88* | 2 | -2
CCCCC(CC)COC1(c2ccccc2)OC(=O)c2ccccc21 (stereo unspecified) | -1 | -1 | 5 | 1 | -11 | 0
CC(C)COc1ccc(-c2nn(-c3ccccc3)cc2C(=O)Nc2nccs2)cc1 | 7 | 4 | 11 | 29 | 6 | -1
CCc1nnc(N/N=C/c2ccc(N3CCC(C)CC3)c([N+](=O)[O-])c2)n1N | -12 | 5 | 29 | 73* | -15 | -3
CCOC(=O)c1ccc(NC(=O)C(=O)NCc2ccc(/C=C(/C#N)C(=O)NCCOC)o2)cc1 | -2 | -25 | 72* | -8 | 10 | 2
O=C(COc1ccc([N+](=O)[O-])cc1Cl)N1CCOCC1 | nt | 15 | 12 | nt | nt | -1
COCCCNC(=S)NC1CC2CCC(C1)N2Cc1ccccc1 (stereo unspecified) | 1 | -4 | 8 | 24 | 2 | 2
CSc1nc(C)cc(C)c1S(=O)(=O)c1ccccc1C | 15 | 2 | 50 | 18 | -2 | 1
CC(C)c1csc(CN2CCN(Cc3ccc(F)cc3)C(CCO)C2)n1 (stereo unspecified) | -2 | -2 | 44 | 81* | 0 | 3
Cc1ccc(C(=O)N/C(=C\c2ccccc2)C(=O)NCCCn2ccnc2)cc1 | -4 | 1 | -9 | -2 | -5 | -2
CCc1nnc(NC(=O)Cc2cc(OC)c(OC)c(OC)c2)s1 | -6 | -4 | -3 | 6 | 19 | -2
CCOC(=O)c1c(NC(=O)COC)sc(C)c1C | -1 | 3 | 16 | 0 | -11 | 0
C=CCN(c1ccccc1C(=O)O)S(=O)(=O)/C=C/c1ccccc1 | 9 | 8 | 10 | -1 | 1 | -3
COc1ccc(OC)c(C(=O)CSc2nnc(-c3ccc(OC)c(OC)c3)o2)c1 | -1 | -3 | 80* | -7 | -12 | 4
O=C(CSc1nnc(Cc2ccccc2)o1)N1CCc2ccccc21 | -7 | 85* | 16 | -3 | -3 | -1
C/C(=N\Nc1nc2ccccc2[nH]1)c1ccc2c(c1)OCCO2 | 2 | nt | 6 | 100* | -15 | -2
Cc1cc(Br)ccc1NC(=O)CNC(=O)Cn1ncc(Cl)c(Cl)c1=O | 5 | nt | 106* | 8 | -21 | -2
COc1ccc(CNC(=O)C2CCCN2)cc1OC (stereo unspecified) | 1 | -5 | 7 | -6 | 2 | 2
Nc1c2ccccc2nc2ccccc12 | nt | 24 | -18 | nt | nt | 6
CCCOc1ccc(NC(=O)C2CC(=O)N/C(=N/N=C(\C)CCc3ccc4c(c3)OCO4)S2)cc1 (stereo unspecified) | -2 | 13 | 78* | -5 | 13 | 0
CCCCOc1ccc(C(=O)N/N=C/c2ccc(OCCN3CCCCC3)c(OC)c2)cc1 | -6 | 11 | 30 | 100* | -34 | 0
Cc1sc2ncn(CCC(=O)O)c(=O)c2c1C | -10 | -5 | -10 | -7 | -2 | -3
COc1cccc(C(=O)NN2C(=S)N(c3ccccc3)C(=O)C2CC(N)=O)c1 (stereo unspecified) | nt | 11 | -34 | nt | nt | -2
Cc1ccc(N2CCN(c3ccc(NC(=O)CCC(=O)O)cc3)CC2)cc1 | -1 | 13 | 19 | -5 | 0 | -2

High-throughput results as filed in PubChem BioAssay.
